Data set [1] has as its system p38 activity. Kind of data set: single-cell p38 activity reporter. Format: cell-based. To be noted: RPE1 p38 reporter; for influence on p38 activity (two-sided t-test): 1 μM, 48 hours. An outline of the steps:
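RPE1 cells stably carrying a p38 kinase translocation reporter, grown in DMEM/F12 with 10% FBS at 37C, 5% CO2. Plated at 1000 cells/well, then given test compound at 1 or 10 μM for 48 h, 4 wells per concentration. Single-cell activity taken as median cytoplasmic-ring (5-pixel) over nuclear reporter intensity, normalised to same-plate/column DMSO. Significance by t-test or KS test with Benjamini-Hochberg adjustment.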

In data set [2] the test system is KP230 cells. To be noted: 10 μM.
The subject of data set [3] is PAX8. Particulars: ref PubChem; cited from earlier work.
Data set [4] relates to U2OS. Kind of data set: proliferation in U2OS Cell Painting images. Format: cell-based.
The subject of data set [5] is mesenchymal lineage periosteal cells. Kind of data set: qPCR of Hippo components in murine periosteal cells. To be noted: 5μM. Format: cell-based, mouse. An outline of the steps: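 Periosteal cells from 4-day femoral fracture callus of 3 female 15-week CMV-Cre;R26R-rtTA;tetO-YAPS127A mice (C57Bl/6 background). Cultured in α-MEM with 15% FBS, 1% GlutaMAX and 1% P/S. Test compound given at 5 μM. 1 μM doxycycline for 48 h induced YAPS127A as positive control for YAP1 mRNA.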
(In general: Quantitative PCR measures a nucleic acid by following its amplification.)

For data set [6], the system named is HEK293, HepG2, A549 cells. Particulars: ref PubChem; cited from earlier work.
The subject of data set [7] is native kinases. Kind of data set: full KINOMEscan panel. Format: binding.
Data set [8] has as its target human CSNK1A1 (Homo sapiens, UniProt P48729). Kind of data set: CSNK1A1 enzymatic mobility shift assay. Format: biochemical.
Data set [9] concerns PPARG. Kind of data set: PPARG. Format: cell-based. To be noted: bladder cancer cell line, absence or presence of Rosiglitazone.
The test system of data set [10] is KP230 cells. Kind of data set: RNA sequencing and gene set enrichment analysis in KP230 cells. Format: cell-based, mouse. Particulars: 10 μM. An outline of the steps: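 KP230 cells (murine Kras/Trp53 tumour-derived) grown in DMEM with 10% FBS, 1% L-glutamine and 1% P/S at 37C, 5% CO2. Kept at ≤20 passages and about 50% confluence. Treated with 10 μM test compound or an equal volume of DMSO. Total RNA isolated by RNeasy Mini with on-column DNase digestion, then sequenced.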

Data set [11] relates to KP230, TC32, STS-109, HT-1080, HCT-116 cells. Kind of data set: trypan blue staining for toxicity. Particulars: 10 μM, any of the cell lines tested. Format: cell-based.
Data set [12] has as its system A375 cells. Particulars: 6 and 24 hours, ref Subramanian et al., 2017; cited from earlier work.
In data set [13] the test system is Yap1. Kind of data set: qRT-PCR of Yap1 and sarcoma target genes in KP230 cells. The format is cell-based, mouse.
For data set [14], the system named is YAP1. Kind of data set: YAP1 immunofluorescence and Western blot in H9 hPSCs. The format is cell-based, human. To be noted: H9 cells, 10 μM. (A western blot detects proteins with antibodies after separation by electrophoresis.)
Data set [15] has as its system KP230 cells. Kind of data set: proliferation assay. Format: cell-based, mouse. To be noted: 10 μM every 24 hours for 3 days.
Data set [16] deals with Yap1. Kind of data set: Yap1 Western blot and immunofluorescence in KP230 cells. The format is cell-based, mouse. To be noted: 10 μM daily.
Data set [17] has as its system HT-1080 fibrosarcoma cells. Kind of data set: proliferation assay. To be noted: 10 μM every 24 hours for 3 days. Format: cell-based.
Data set [18] has as its system TEAD-YAP interaction. To be noted: HEK-TIYL cells; ref PubChem; cited from earlier work.
Data set [19] relates to YAP1 target genes (CTGF and CYR61). Kind of data set: qPCR of YAP1 and target genes in H9 hPSCs. The format is cell-based, human. To be noted: 24 hrs.
Data set [20] has as its system YAP1. Kind of data set: YAP1-responsive TEAD luciferase reporter assay in HEK-293 cells. To be noted: 10μM, 48h of YAP overexpression. The format is cell-based. A general note: Reporter assays use an easily measured gene product as a stand-in for the process of interest.
For data set [21], the system named is TC32 human Ewing’s family sarcoma cells. Kind of data set: proliferation assay. The format is cell-based. To be noted: 10 μM every 24 hours for 3 days.
Data set [22] deals with HCT-116 colon cancer cells. Kind of data set: proliferation assay. The format is cell-based. To be noted: 10 μM every 24 hours for 3 days, YAP1-independent line.
The test system of data set [23] is STS-109 human UPS cells. Kind of data set: proliferation assay. The format is cell-based. Particulars: 10 μM daily for 8 days.
The test system of data set [24] is HT29 cells. To be noted: six hours of treatment, ref Subramanian et al., 2017; cited from earlier work.

Chain of human CSNK1A1 (P48729 whole entry): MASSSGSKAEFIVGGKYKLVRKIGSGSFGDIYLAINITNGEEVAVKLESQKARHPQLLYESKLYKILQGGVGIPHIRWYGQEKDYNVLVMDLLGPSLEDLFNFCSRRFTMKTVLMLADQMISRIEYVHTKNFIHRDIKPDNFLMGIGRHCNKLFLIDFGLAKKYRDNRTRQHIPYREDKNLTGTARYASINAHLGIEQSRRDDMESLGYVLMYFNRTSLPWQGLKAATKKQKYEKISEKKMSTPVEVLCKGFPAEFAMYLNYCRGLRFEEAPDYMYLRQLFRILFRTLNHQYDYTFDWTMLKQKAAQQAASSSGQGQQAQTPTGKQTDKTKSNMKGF

`Nc1nc(Nc2ccccc2)nc2c1ncn2C1OC(CO)C(O)C1O` (stereo not drawn) [BRD-A64933752]: the “influence on p38 activity (two-sided t-test)” value in [1] is “potential inhibitors”.

Consider `CO[C@@H]1CN(C)C(=O)c2ccc(NC(=O)c3ccc(-c4ccccc4)cc3)cc2OC[C@H](C)NC[C@@H]1C` [BRD-K28862419, N-((3S,6S,7S)-7-methoxy-3,6,9-trimethyl-10-oxo-3,4,5,6,7,8,9,10-octahydro-2H-benzo[k][1]oxa[4,9]diazacyclododecin-13-yl)-[1,1′-biphenyl]-4-carboxamide], for which the KP230 cell viability result in data set [2] was “modestly yet significantly reduced”. Also, the PAX8 inhibition result in data set [3] is given as “inhibits”. In [4], the “proliferation in U2OS Cell Painting images” value is on record as −2.0 st dev.

As for `CO[C@@H]1CN(C)C(=O)c2cc(NC(=O)Nc3ccc(C(F)(F)F)cc3)ccc2OC[C@@H](C)NC[C@@H]1C` [BRD-K34692511, 1-[(4R,7S,8S)-8-methoxy-4,7,10-trimethyl-11-oxo-2-oxa-5,10-diazabicyclo[10.4.0]hexadeca-1(12),13,15-trien-14-yl]-3-[4-(trifluoromethyl)phenyl]urea], the “mRNA levels of Hippo components including Yap1 and Cyr61” value in [5] (1 and 4 hours) is “not at 1 and 4 hours”; in data set [5] (48 hours), “substantially upregulated”. Also, the PAX8 inhibition entry in [3] was “none of these impacts”. In addition, in data set [6], the “inhibition of cell proliferation AC50” value is given as “none of these impacts”. For the same compound, in data set [4], the “proliferation in U2OS Cell Painting images” value is recorded as “none of these impacts”.

As to `CCCCNc1cc(C(=O)O)cc(S(N)(=O)=O)c1Oc1ccccc1` [BRD-K38197229], the “influence on p38 activity (two-sided t-test)” value in [1] is on record as “potential inhibitors”.

Consider `COC1(C[S@@+]([O-])c2ccccc2)CCN(CCc2c[nH]c3ccc(F)cc23)CC1` [BRD-K52394958], for which the “influence on p38 activity (alternative statistical test)” value in data set [1] is “identified via an alternative statistical test”.

In the case of `C[C@@H]1CN([C@@H](C)CO)C(=O)CCCn2nncc2CO[C@@H]1CN(C)C(=O)Nc1ccnc(N2CCOCC2)c1` [BRD-K65952656], the “binding to native kinases in full KINOMEscan panel” value in data set [7] is “failed to bind any native kinases”. Further, the IC50 in data set [8] (read-out: inhibition of CSNK1A1 IC50) amounted to 12 µM.

With `CCc1cc(-c2n[nH]c(C)c2-c2ccc3c(c2)OCCO3)c(O)cc1O` [CCT018159], the “effect in PPARG (FABP4) reporter assay” value in data set [9] is recorded as “Inhibitors”.

In the case of `c1ccc(CNc2ncnc3ccccc23)cc1` [NB4A, N-Benzylquinazolin-4-amine], in data set [10], the “epithelial-mesenchymal transition, angiogenesis and glycolysis pathways (GSEA)” value is on record as “down-regulated”; the “interferon alpha and gamma response pathways (GSEA)” value is reported as “up-regulated”. Besides, the “overt toxicity by trypan blue staining” value in data set [11] is listed as “did not exhibit overt toxicity”. Besides, the “YAP1 mRNA z-score” value in data set [12] is listed as ~ −0.7. In data set [13], the “transcription of Yap1, its sarcoma target genes (Foxm1, Ccl2, Hbegf, Birc5, Rela) and Amot” value was “did not directly alter”. Also, in [14] (24 hours), the YAP1 nuclear localization entry was “increased”. For the same compound, in [14] (24 hrs), the “YAP1 S127 phosphorylation” value is on record as “reduced” and the “total YAP1 protein levels” value is recorded as “decreasing”. The “proliferation of KP230 cells” value in data set [15] is “inhibited”. Besides, the Yap1 nuclear localization result in data set [16] is on record as “significantly attenuated”. The Yap1 protein levels entry in data set [16] (after 72 hours) was “reduced”. Besides, the “proliferation of HT-1080 cells” value in [17] was “did not affect”. In addition, in data set [18], the “activity in assay detecting inhibitors of TEAD-YAP interaction” value is listed as “showed activity”. Also, the “YAP1 mRNA expression” value in [19] is “did not affect”. For the same compound, the “expression of YAP1 target genes (CTGF and CYR61)” value in data set [19] (dose-dependent) is recorded as “increased”. In [20], the “effect in YAP1-responsive reporter assay” value is “no effect”. Further, in data set [21], the “proliferation of TC32 cells” value is “inhibited”. In data set [22], the “proliferation of HCT-116 cells” value is on record as “did not affect”. For the same compound, in data set [23], the “proliferation of STS-109 cells” value is given as “did not affect”. Moreover, in [24], the “TAZ mRNA z-score” value is recorded as 2.04 and the “YAP1 mRNA z-score” value is 3.16.

Turning to `Cc1ccc(-c2nn(C(C)(C)C)c3ncnc(N)c23)cc1` [PP1], in [9], the “effect in PPARG (FABP4) reporter assay” value was “reporter activation”.

Turning to `CC(C)(C)n1nc(-c2ccc(Cl)cc2)c2c(N)ncnc21` [PP2], the “effect in PPARG (FABP4) reporter assay” value in [9] is “reporter activation”.

For the compound `CCCCCCCCCCCCCC(=O)O[C@@H]1[C@@H](C)[C@@]2(O)[C@@H](C=C(CO)C[C@]3(O)C(=O)C(C)=C[C@@H]23)[C@@H]2C(C)(C)[C@]12OC(C)=O` [Phorbol 12-myristate 13-acetate], the “effect in PPARG (FABP4) reporter assay” value in [9] is reported as “Inhibitors”.

Take `Fc1ccc(-c2nc3n(c2-c2ccncc2)CCS3)cc1` [SKF-86002, reference compound]: the “inhibitory IC50 concentrations, CSNK1A1” value in data set [8] (at Km ATP) is “nanomolar range”.

What is called IC50 is the point on the concentration scale where inhibition reaches its midpoint.
